# Fewer inactive variants are shown than the library holds.
# B1: tRNA (parent)
# chain: GUUCCGUUGGCGUAAUGGUAACGCGUCUCCCUCCUAAGGAGAAGACUGCGGGUUCGAGUCCCGUACGGAACG
# Variants of: B1
# Assay: yeast fitness relative to wild type (ratio to wild type); higher = fitter; tRNA-Arg(CCU), competitive growth, 37 C, YPD
# Procedure, shortened: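 For this measurement, the tRNA-Arg(CCU) gene was varied by chemical synthesis at a 3% per-site mutation rate across 69 sites, and each variant was placed at the native genomic locus in Saccharomyces cerevisiae. The pooled strains went through a 24-hour competition in YPD at 37°C in six parallel replicates, with amplicons from start and end populations read by 100-nucleotide paired-end sequencing. Darwinian fitness relative to wild type followed from the change in each genotype's frequency. Genotypes needed ≥ 100 starting reads, and estimates < 0.5 were set to 0.5.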
row,Variant,yeast fitness
1,C30G A45G U47C,≤ 0.5
2,C29U A37C A65C,≤ 0.5
3,C29U G63A G67A,0.523
4,C29U A42U C66A,0.567
5,C30A G51A G67U,≤ 0.5
6,C30A G52A A57U,≤ 0.5
7,C29U C30G,0.716
8,C29U C30U,0.763
9,C29U C30A,0.744
10,C30A C46G G56A,0.74
11,C30A C31U A45C C55G,0.522
12,C30A C34A A43C C62U,≤ 0.5
13,C30A G56U A65G C66U,≤ 0.5
14,C30G A42G U64G,≤ 0.5
15,C30G A37G A43U,0.593
16,C30A G38A G44A,≤ 0.5
17,C30G A43G C49G,0.544
18,C29U A43U C46A G50A C61G G68A,≤ 0.5
19,C29U G48A G56C,0.536
20,C30A A40G A42U C62A,≤ 0.5
21,C29U A42G U64C,0.592

row,Variant,yeast fitness
1,C30A A43U G58C U64G,≤ 0.5
2,C30A U32C,0.892
3,C30A U32G,0.624
4,C29U A65C,0.751
5,C29U A65G,0.934
6,C29U A45U,0.928
7,C29U A45G,0.98
8,C29U C33G G44C,≤ 0.5
9,C29U C31G C34G A37C C46A G50A A57U C66U,≤ 0.5
10,C30A A37C A43U,0.608
11,C29U C33U,0.826
12,C29U U35C A37C,≤ 0.5
13,C29U C34U,0.716
14,C29U C34G,0.603
15,C29U C49U C61U,0.532
16,C29U C49U C61A,≤ 0.5
17,C30G A40C C55G,0.624
18,C30G A42U G58C,≤ 0.5
19,C29U C30A A45C,0.563
20,C30A C46U G52C C66U,≤ 0.5
21,C29U A37G G39C C49U,≤ 0.5

row,Variant,yeast fitness
1,C30A C31U A36G G50A C66U,≤ 0.5
2,C30A A37G,0.86
3,C29U G50C U59A,0.605
4,C29U G41C C62U,0.552
5,C29U A42C,0.676
6,C29U A42U,0.769
7,C29U A42G,0.975
8,C30G A45C,0.669
9,C29U U32A,0.83
10,C30A A45U C49A G50A G63U A70U,≤ 0.5
11,C30A C31G G38C A57C,≤ 0.5
12,C30A C31U C66U A69U,≤ 0.5
13,C30A U64C,0.885
14,C29U C31U A42C A69C,0.673
15,C30G A45U C60G C62U C66G,≤ 0.5
16,C30G A37G C61U,≤ 0.5
17,C29U A40U,0.836
18,C29U A40C,0.815
19,C29U C46G U54C G56C,≤ 0.5
20,C30A A40U G41C C61G G63C,≤ 0.5
21,C30A A40G C66A,≤ 0.5

row,Variant,yeast fitness
1,C30A A42C A70C,0.819
2,C30A C31U C33U A37C,≤ 0.5
3,C29U A36G,0.842
4,C29U A36U,0.567
5,C30A C61A A65G C66G A70G,≤ 0.5
6,C29U A37U C46U,0.602
7,C29U C34U G39A G58A C60U,≤ 0.5
8,C30A C60G,0.635
9,C30A C60U,0.727
10,C29U C49G G58C,≤ 0.5
11,C29U U35G C62U,≤ 0.5
12,C30A A65C C66U,≤ 0.5
13,C30G A37G C55G,0.537
14,C29U C30G A70C,0.536
15,C30A C34G A45U,≤ 0.5
16,C30A A42G G44A,0.704
17,C30G A37C A42G A57U,1.01
18,C29U U32C C46A,0.521
19,C29U U32G A43U G44C,≤ 0.5
20,C30A A45C C46U,0.613

# Source: the RNAGym collection of RNA variant scans (doi:10.1126/science.aae0568)
